Data: ChEMBL document CHEMBL3872205, “Design, synthesis and evaluation of novel potent angiotensin II receptor 1 antagonists” (Eur J Med Chem, 2016)

Legend:
[1] = Half life in Wistar rat plasma at 10 mg/kg, po by HPLC analysis; format: ADME, organism-based
[2] = Tmax in Wistar rat plasma at 15 mg/kg, po by HPLC analysis; format: ADME, organism-based
Summary of the method: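 Male Wistar rats (180 ± 20 g), 6 per dose group, each given a single oral dose. Blood was drawn by retro-orbital puncture into heparin at predose and at 0.5, 1, 2, 4, 6, 8, 12, 24, 48 and 72 h, then spun at 4000 × g and 4 °C. Plasma with internal standard was acetonitrile-precipitated, filtered and run on reverse-phase C18 HPLC (0.02 mol/L KH2PO4 55% / acetonitrile 45%, 1.0 mL/min). Calibration standards were 0.1–10 µg/mL, fitted by peak-height ratio with 1/conc² weighting.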

[3] = MRT (0 to infinity) in Wistar rat spleen at 30 mg/kg, po by HPLC analysis; format: ADME, organism-based
Summary of the method: (§1)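 Male Wistar rats (180 ± 20 g) received a single oral dose of 10, 15 or 30 mg/kg. Tissues were collected at 0, 0.5, 1, 2, 4, 6, 8, 12, 24, 48 and 72 h (n = 6 per point). Samples of 0.25 g were rinsed, then homogenized in saline (0.25 g/1 mL) and centrifuged at 10,000 × g. Supernatant was methanol-extracted, dried under nitrogen at 50 °C and reconstituted in methanol. Analysis was by C18 HPLC (acetonitrile 60% / water 40%, 1.0 mL/min).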

[4] = AUC (0 to infinity) in Wistar rat brain at 15 mg/kg, po by HPLC analysis; format: ADME, organism-based; set-up: dose 15 mg/kg, time infinity, route oral
Summary of the method: (§2)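 Wistar rats (180 ± 20 g) were dosed orally at 10, 15 or 30 mg/kg. Heart, liver, spleen, lung, kidney and brain were collected at 0–72 h (n = 6 per point). Tissue was rinsed, blotted and homogenized in saline (0.25 g/1 mL), then spun at 10,000 × g. Supernatant was methanol-extracted, dried under nitrogen at 50 °C, reconstituted in methanol and run on C18 HPLC (acetonitrile 60%/water 40%, 1.0 mL/min).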

[5] = Half life in Wistar rat brain at 30 mg/kg, po by HPLC analysis; format: ADME, organism-based
Summary of the method: (§3)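 Tissue distribution in male Wistar rats given oral 10, 15 or 30 mg/kg; heart, liver, spleen, lung, kidney and brain collected predose and 0.5–72 h post-dose (n = 6 per time). Tissue rinsed in saline, homogenised 0.25 g/1 mL saline, methanol extraction, dried under nitrogen, reconstituted in methanol. Analysis by reverse-phase C18 HPLC, acetonitrile/water 60:40, 1.0 mL/min, ambient temperature.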

[6] = Tmax in Wistar rat spleen at 10 mg/kg, po by HPLC analysis; format: ADME, organism-based
[7] = MRT (0 to 72 hrs) in Wistar rat spleen at 10 mg/kg, po by HPLC analysis; format: ADME, organism-based; summary of the method: as §1
[8] = MRT (0 to 72 hrs) in Wistar rat brain at 10 mg/kg, po by HPLC analysis; format: ADME, organism-based; summary of the method: as §3
[9] = Half life in Wistar rat plasma at 15 mg/kg, po by HPLC analysis; format: ADME, organism-based
[10] = AUC (0 to infinity) in Wistar rat liver at 15 mg/kg, po by HPLC analysis; format: ADME, organism-based; set-up: dose 15 mg/kg, route oral, time infinity; summary of the method: as §2
[11] = MRT (0 to 72 hrs) in Wistar rat kidney at 30 mg/kg, po by HPLC analysis; format: ADME, organism-based; summary of the method: as §3
[12] = Cmax in Wistar rat brain at 30 mg/kg, po by HPLC analysis; format: ADME, organism-based; set-up: dose 30 mg/kg, route oral; summary of the method: as §2
[13] = Cmax in Wistar rat heart at 10 mg/kg, po by HPLC analysis; format: ADME, organism-based; set-up: dose 10 mg/kg, route oral; summary of the method: as §3
[14] = MRT (0 to 72 hrs) in Wistar rat kidney at 10 mg/kg, po by HPLC analysis; format: ADME, organism-based; summary of the method: as §3
[15] = Half life in Wistar rat kidney at 30 mg/kg, po by HPLC analysis; format: ADME, organism-based; summary of the method: as §3
[16] = Cmax in Wistar rat lung at 10 mg/kg, po by HPLC analysis; format: ADME, organism-based; set-up: dose 10 mg/kg, route oral; summary of the method: as §3
[17] = Tmax in Wistar rat Heart at 10 mg/kg, po by HPLC analysis; format: ADME, organism-based; summary of the method: as §1
Rattus norvegicus = test: Antihypertensive activity in spontaneous hypertensive rat model assessed as reduction in mean blood pressure at 10 mg/kg, po after 4 hrs; format: functional
Summary of the method: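 Male SHRs (250 ± 20 g) were randomized, 6 per group. Compound was suspended in 0.5% sodium carboxymethyl cellulose and given orally; vehicle-only negative control. Mean blood pressure was calculated as (SBP − DBP)/3 + DBP from systolic and diastolic readings over the time course. Data are mean ± SD, with p < 0.05 taken as significant.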

[18] = AUC (0 to 72 hrs) in Wistar rat liver at 30 mg/kg, po by HPLC analysis; format: ADME, organism-based; set-up: time < 72 hr, dose 30 mg/kg, route oral; summary of the method: as §2
[19] = Half life in Wistar rat spleen at 30 mg/kg, po by HPLC analysis; format: ADME, organism-based; summary of the method: as §3
[20] = MRT (0 to 72 hrs) in Wistar rat spleen at 30 mg/kg, po by HPLC analysis; format: ADME, organism-based; summary of the method: as §1
[21] = MRT (0 to infinity) in Wistar rat liver at 30 mg/kg, po by HPLC analysis; format: ADME, organism-based; summary of the method: as §1
[22] = AUC (0 to 72 hrs) in Wistar rat kidney at 10 mg/kg, po by HPLC analysis; format: ADME, organism-based; set-up: dose 10 mg/kg, time < 72 hr, route oral; summary of the method: as §2
[23] = AUC (0 to infinity) in Wistar rat brain at 30 mg/kg, po by HPLC analysis; format: ADME, organism-based; set-up: dose 30 mg/kg, route oral, time infinity; summary of the method: as §2
[24] = MRT (0 to infinity) in Wistar rat lung at 10 mg/kg, po by HPLC analysis; format: ADME, organism-based; summary of the method: as §1
[25] = AUC (0 to 72 hrs) in Wistar rat brain at 10 mg/kg, po by HPLC analysis; format: ADME, organism-based; set-up: time < 72 hr, dose 10 mg/kg, route oral; summary of the method: as §2
[26] = Cmax in Wistar rat spleen at 30 mg/kg, po by HPLC analysis; format: ADME, organism-based; set-up: dose 30 mg/kg, route oral; summary of the method: as §3
[27] = MRT (0 to infinity) in Wistar rat Heart at 10 mg/kg, po by HPLC analysis; format: ADME, organism-based; summary of the method: as §1
[28] = Half life in Wistar rat brain at 15 mg/kg, po by HPLC analysis; format: ADME, organism-based; summary of the method: as §3
[29] = MRT (0 to 72 hrs) in Wistar rat liver at 30 mg/kg, po by HPLC analysis; format: ADME, organism-based; summary of the method: as §1
[30] = Tmax in Wistar rat kidney at 15 mg/kg, po by HPLC analysis; format: ADME, organism-based; summary of the method: as §1
[31] = Half life in Wistar rat liver at 30 mg/kg, po by HPLC analysis; format: ADME, organism-based; summary of the method: as §3
[32] = Cmax in Wistar rat lung at 30 mg/kg, po by HPLC analysis; format: ADME, organism-based; set-up: dose 30 mg/kg, route oral; summary of the method: as §3
[33] = MRT (0 to 72 hrs) in Wistar rat lung at 15 mg/kg, po by HPLC analysis; format: ADME, organism-based; summary of the method: as §1
[34] = Half life in Wistar rat Heart at 10 mg/kg, po by HPLC analysis; format: ADME, organism-based; summary of the method: as §3
[35] = AUC (0 to infinity) in Wistar rat spleen at 15 mg/kg, po by HPLC analysis; format: ADME, organism-based; set-up: dose 15 mg/kg, route oral, time infinity; summary of the method: as §2
[36] = Toxicity in ICR mouse assessed as mortality at 2929.69 mg/kg, ig after 2 weeks; format: organism-based; conditions: in vivo, po
[37] = MRT (0 to 72 hrs) in Wistar rat kidney at 15 mg/kg, po by HPLC analysis; format: ADME, organism-based; summary of the method: as §3

## CCCCC1=NC2(CCCC2)C(=O)N1Cc1ccc2c(ccn2-c2ccccc2-c2nnn[nH]2)c1
[1]
  half-life: 9.93 h
[2]
  Tmax: 4.33 h
[3]
  MRT inf: 20.4 h
[4]
  AUC(0-inf): 1180 ng·h/mL
[5]
  half-life: 2.99 h
[6]
  Tmax: 2 h
[7]
  MRT last: 20.2 h
[8]
  MRT last: 8.1 h
[9]
  half-life: 9.03 h
[10]
  AUC(0-inf): 23500 ng·h/mL
[11]
  MRT last: 24.9 h
[12]
  Cmax: 196 ng/mL
[13]
  Cmax: 105 ng/mL
[14]
  MRT last: 21 h
[15]
  half-life: 22.4 h
[16]
  Cmax: 62.1 ng/mL
[17]
  Tmax: 4 h
Rattus norvegicus
  Activity: 28.39 mmHg
[18]
  AUC(0-t) at 72 h: 14500 ng·h/mL
[19]
  half-life: 13.4 h
[20]
  MRT last: 13.3 h
[21]
  MRT inf: 5.49 h
[22]
  AUC(0-t) at 72 h: 4340 ng·h/mL
[23]
  AUC(0-inf): 1790 ng·h/mL
[24]
  MRT inf: 10.6 h
[25]
  AUC(0-t) at 72 h: 346 ng·h/mL
[26]
  Cmax: 1880 ng/mL
[27]
  MRT inf: 12 h
[28]
  half-life: 2.59 h
[29]
  MRT last: 6.3 h
[30]
  Tmax: 2.33 h
[31]
  half-life: 2.12 h
[32]
  Cmax: 396 ng/mL
[33]
  MRT last: 6.64 h
[34]
  half-life: 16.9 h
[35]
  AUC(0-inf): 12000 ng·h/mL
[36]
  mortality at 336 h: 100%
[37]
  MRT last: 19.4 h
